Measured values from ChEMBL document CHEMBL1156264, “Synthesis and structure-activity relationships of dimeric peptide antagonists of the human immunoglobulin G-human neonatal Fc receptor (IgG-FcRn) interaction” (J Med Chem, 2010).
pIC50: −log10 of the molar value. Activity calls are given as the source filed them. The rule behind the calls is not given here. Numbered stars: 1 amine (or outer) side, 2 acyl side, 3 side chain; on linkers, the order of the positions; unused ones are H or OH. Bridge positions count the residues as written; N and C are the ends. Square brackets hold non-standard residues; d marks the D form. Peptide text beside a SMILES is read from it. I, II: the chains in the order shown. Phe(4-guanidino) = N=C(N)Nc1ccc(C[C@H](N)C(=O)O)cc1; X1 = O=C(C(=O)[*:2])[C@H](Cc1ccc(O)cc1)N[*:1]; NMeL = CN[C@@H](CC(C)C)C(=O)O; Pen = CC(C)(S)[C@H](N)C(=O)O; Suc = O=C(CCC(=O)[*:2])[*:1]; Sar = CNCC(=O)O

Assays:
[1] = target: T1, IgG receptor FcRn large subunit p51 (Homo sapiens, UniProt P55899); assay: Inhibition of IgG binding to soluble human FcRn after 2 hrs by competition ELISA
[2] = tested on: Mus musculus; assay: Increase in human IgG catabolism in endogenous FcRn/beta2m gene knockout TG32B transgenic mouse harboring human FcRn at 1 mg/kg, iv QD for 4 consecutive days measured after 24 hrs by ELISA; assay type: functional, organism-based; set-up: dose 1 mg/kg
Procedure, shortened: (§1)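 TG32B mice (muFcRn−/−, muβ2m−/−, huFcRn+/+, huβ2m+/+), 4 per group, got 500 mg/kg hIgG (pooled subtypes) iv at 0 h. Peptide or vehicle (20 mM sodium acetate, pH 5) was given iv at 24, 48, 72 and 96 h. Blood was taken before each injection and at 30, 120 and 168 h. Serum hIgG was measured by ELISA: goat anti-hIgG(Fab) capture, goat anti-hIgG(Fc)-HRP detection.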

[3] = target: T1, IgG receptor FcRn large subunit p51; assay: Ratio of RF-Pen-NMeAla-GHF-X-NMeLeu-YPC IC50 to compound IC50 for soluble human FcRn
[4] = target: T1, IgG receptor FcRn large subunit p51; assay: Ratio of RF-Pen-TGHF-valerolactam-NMeLeu-YPC IC50 to compound IC50 for soluble human FcRn
[5] = tested on: Mus musculus; assay: Increase in human IgG catabolism in iv dosed endogenous FcRn/beta2m gene knockout TG32B transgenic mouse harboring human FcRn administered QD for 4 consecutive days measured after 24 hrs by ELISA; assay type: functional, organism-based
Procedure, shortened: as §1

[6] = target: T1, IgG receptor FcRn large subunit p51; assay: Ratio of RF-Pen-TG-4GuPhe-G-Sar-NMeLeu-YPC IC50 to compound IC50 for soluble human FcRn

T1 sequence (P55899 whole entry): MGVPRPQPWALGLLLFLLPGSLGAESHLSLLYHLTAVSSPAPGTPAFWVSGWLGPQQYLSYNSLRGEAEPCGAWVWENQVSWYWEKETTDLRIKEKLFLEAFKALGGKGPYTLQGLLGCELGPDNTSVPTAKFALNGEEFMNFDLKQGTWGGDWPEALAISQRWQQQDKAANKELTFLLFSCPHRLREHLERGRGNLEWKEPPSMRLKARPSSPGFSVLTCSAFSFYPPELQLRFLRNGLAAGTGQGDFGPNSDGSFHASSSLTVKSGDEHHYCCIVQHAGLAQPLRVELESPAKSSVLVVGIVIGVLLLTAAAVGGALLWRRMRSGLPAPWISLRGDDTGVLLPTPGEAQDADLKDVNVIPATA

| Compound | pIC50 [1] | Activity [2] | Ratio IC50 [3] | Ratio IC50 [4] | Activity [5] | Ratio IC50 [6] |
| --- | --- | --- | --- | --- | --- | --- |
| CC(C)C[C@H]1C(=O)N[C@@H](Cc2ccc(O)cc2)C(=O)C(=O)N2CCC[C@H]2C(=O)N[C@H](C(N)=O)CSSC(C)(C)[C@H](NC(=O)[C@H](Cc2ccccc2)NC(=O)[C@H](CCCNC(=N)N)NC(=O)CCC(=O)NCCN(C)CC(=O)N[C@@H](CCCNC(=N)N)C(=O)N[C@@H](Cc2ccccc2)C(=O)N[C@@H]2C(=O)N(C)[C@@H](C)C(=O)NCC(=O)N[C@@H](Cc3c[nH]cn3)C(=O)N[C@@H](Cc3ccccc3)C(=O)N[C@H]3CCCN(CC(=O)N(C)[C@@H](CC(C)C)C(=O)N[C@@H](Cc4ccc(O)cc4)C(=O)C(=O)N4CCC[C@H]4C(=O)N[C@H](C(N)=O)CSSC2(C)C)C3=O)C(=O)N(C)[C@@H](C)C(=O)NCC(=O)N[C@@H](Cc2c[nH]cn2)C(=O)N[C@@H](Cc2ccccc2)C(=O)N[C@H]2CCCN(CC(=O)N1C)C2=O | 7.74 | Active | 61 |  |  |  |
| CC(C)C[C@H]1C(=O)N[C@@H](Cc2ccc(O)cc2)C(=O)C(=O)N2CCC[C@H]2C(=O)N[C@H](C(N)=O)CSSC(C)(C)[C@H](NC(=O)[C@H](Cc2ccccc2)NC(=O)[C@H](CCCNC(=N)N)NC(=O)CCC(=O)NCCN(C)CC(=O)N[C@@H](CCCNC(=N)N)C(=O)N[C@@H](Cc2ccccc2)C(=O)N[C@@H]2C(=O)N[C@@H]([C@@H](C)O)C(=O)NCC(=O)N[C@@H](Cc3c[nH]cn3)C(=O)N[C@@H](Cc3ccccc3)C(=O)N[C@H]3CCCN(CC(=O)N(C)[C@@H](CC(C)C)C(=O)N[C@@H](Cc4ccc(O)cc4)C(=O)C(=O)N4CCC[C@H]4C(=O)N[C@H](C(N)=O)CSSC2(C)C)C3=O)C(=O)N[C@@H]([C@@H](C)O)C(=O)NCC(=O)N[C@@H](Cc2c[nH]cn2)C(=O)N[C@@H](Cc2ccccc2)C(=O)N[C@H]2CCCN(CC(=O)N1C)C2=O |  |  |  | 110 | Active |  |
| CC(C)C[C@H]1C(=O)N[C@@H](Cc2ccc(O)cc2)C(=O)C(=O)N2CCC[C@H]2C(=O)N[C@H](C(N)=O)CSSC(C)(C)[C@H](NC(=O)[C@H](Cc2ccccc2)NC(=O)[C@H](CCCNC(=N)N)NC(=O)CCC(=O)N[C@@H](CCCNC(=N)N)C(=O)N[C@@H](Cc2ccccc2)C(=O)N[C@@H]2C(=O)N[C@@H]([C@@H](C)O)C(=O)NCC(=O)N[C@@H](Cc3ccc(NC(=N)N)cc3)C(=O)NCC(=O)N(C)CC(=O)N(C)[C@@H](CC(C)C)C(=O)N[C@@H](Cc3ccc(O)cc3)C(=O)C(=O)N3CCC[C@H]3C(=O)N[C@H](C(N)=O)CSSC2(C)C)C(=O)N[C@@H]([C@@H](C)O)C(=O)NCC(=O)N[C@@H](Cc2ccc(NC(=N)N)cc2)C(=O)NCC(=O)N(C)CC(=O)N1C (I: RF[Pen]TG[Phe(4-guanidino)]G[Sar][NMeL][X1]PC-NH2 / II: RF[Pen]TG[Phe(4-guanidino)]G[Sar][NMeL][X1]PC-NH2; disulfide I:3-I:12, II:3-II:12; linker I:N-II:N via Suc) |  | Active |  |  |  | 50 |
